The text below walks through data of ChEMBL document CHEMBL1795208 (J Med Chem, 2011).

Where only a bound is given, the exact number is not on record here.

Common to all, as to type: functional, cell-based
Assay [1] deals with B16-F10. Put plainly: Antiproliferative activity against mouse B16F10 cells after 72 hrs by MTS/PMS assay. To be noted: B16-F10, 72 h. The procedure, abridged:
(§1)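 Cells kept in Advanced DMEM/F12 (1:1) with non-essential amino acids, 2 mM L-glutamine, penicillin, streptomycin and 10% FBS at 37 °C, 5% CO2. Seeded at 2000/well, attached overnight. Compound added in DMSO across a concentration range (1% DMSO final) for 72 h. Viable cells read by MTS/PMS and normalized to 1% DMSO controls (100%). IC50 taken from separate triplicate experiments.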

Assay [2] has as its system SK-MEL-28. Briefly: Antiproliferative activity against human SK-MEL-28 cells after 72 hrs by MTS/PMS assay. Particulars: SK-MEL-28, 72 h. A digest of the protocol: as §1
The nature of assay [3]: Antiproliferative activity against human JMAR cells after 72 hrs by MTS/PMS assay. The procedure, abridged: as §1
Assay [4] in a line: Antiproliferative activity against human MDA1986 cells after 72 hrs by MTS/PMS assay. To be noted: MDA1986, 72 h. A digest of the protocol:
as §1

Assay [5] concerns SK-BR-3. Put plainly: Antiproliferative activity against human SKBR3 cells expressing HER2 after 72 hrs by MTS/PMS assay. To be noted: SK-BR-3, 72 h. The procedure, abridged: as §1
Assay [6] relates to MCF7. Put plainly: Antiproliferative activity against human MCF7 cells expressing estrogen receptor after 72 hrs by MTS/PMS assay. To be noted: MCF7, 72 h. A digest of the protocol:
as §1

Assay [7] is described as follows: Antiproliferative activity against human androgen-independent PC3MM2 cells after 72 hrs by MTS/PMS assay. Particulars: PC3MM2, 72 h. The procedure, abridged: as §1
Assay [8] can be described thus: Antiproliferative activity against human androgen-dependent LNCaP-LN3 cells after 72 hrs by MTS/PMS assay. Particulars: LNCaP-LN3, 72 h. The procedure, abridged:
as §1

Usually IC50 stands for the concentration at which inhibition is half-maximal. With `COc1cccc(-c2cc(C(=O)Nc3cc4cc(OC)c(OC5CCCN(C(C)=O)C5)c(C)c4oc3=O)ccc2OC)c1` (centres undefined), the half-maximal inhibitory concentration (IC50) in assay [1] came out at 23.9 µM; in assay [2], 29.4 µM; in assay [3], 32.8 µM; in assay [4], 36.4 µM.

In the case of `CNC(=O)Oc1ccc2cc(NC(=O)c3ccc(OC)c(-c4cccc(OC)c4)c3)c(=O)oc2c1C`, the concentration for half-maximal inhibition (IC50) worked out at 2.4 µM in assay [5], 1.72 µM in assay [6], 5.22 µM in assay [7] and 3.75 µM in assay [8].

Regarding `COc1cccc(-c2cc(C(=O)Nc3cc4ccc(OC(C)=O)c(OC)c4oc3=O)ccc2OC)c1`, the IC50 in assay [5] is 20.5 µM; in assay [6], 8.62 µM; in assay [7], 19.3 µM; in assay [8], 14.6 µM.

In the case of `COc1cccc(-c2cc(C(=O)Nc3cc4ccc(OCCN(C)C)c(OC)c4oc3=O)ccc2OC)c1`, the IC50 in assay [5] was 1.77 µM; in assay [6] it was 3.08 µM; in assay [7] it was 6.2 µM; in assay [8], 5.22 µM.

Take `CNC(=O)Oc1ccc2cc(NC(=O)c3ccc(OC)c(-c4cccc(OC)c4)c3)c(=O)oc2c1OC`: the 50% inhibitory concentration (IC50) in assay [5] is > 100 µM; in assay [6] it was 6.54 µM; in assay [7] it was 1.68 µM; in assay [8] it was 2.37 µM.

For the molecule `COc1cccc(-c2cc(C(=O)Nc3cc4cc(OC)c(OC5C=CCN(C(C)=O)C5)c(C)c4oc3=O)ccc2OC)c1` (centres undefined), the half-inhibitory concentration (IC50) in assay [1] was 21.4 µM; in assay [2], 27.6 µM; in assay [3], 35.1 µM; in assay [4] it was 25.1 µM.

Regarding `Cc1c(OC2CCN(C)CC2)ccc2cc(NC(=O)c3cc4ccccc4[nH]3)c(=O)oc12`, the half-maximal inhibitory concentration (IC50) in assay [5] was determined as 0.48 µM; in assay [6] it was 0.57 µM; in assay [7], 11.4 µM; in assay [8], 11.8 µM.

For the molecule `COc1cccc(-c2cc(C(=O)Nc3cc4ccc(O[C@@H]5O[C@H](CO)C[C@@H](O)[C@H]5O)c(OC)c4oc3=O)ccc2OC)c1`, the IC50 in assay [5] was found to be 11.8 µM; in assay [6] it was 14.3 µM; in assay [7] it was 17.9 µM; in assay [8], 6.78 µM.

`COc1cccc(-c2cc(C(=O)Nc3cc4ccc(OP(=O)(OC)OC)c(C)c4oc3=O)ccc2OC)c1`: the half-inhibitory concentration (IC50) in assay [5] was > 100 µM; in assay [6], > 100 µM; in assay [7], > 100 µM; in assay [8], 3.65 µM.

Regarding `COc1cccc(-c2cc(C(=O)Nc3cc4ccc(OCCCN(C)C)c(OC)c4oc3=O)ccc2OC)c1`, the half-inhibitory concentration (IC50) in assay [5] stood at 0.91 µM; in assay [6], 1.53 µM; in assay [7], 4.08 µM; in assay [8], 8.03 µM.

As to `COc1cccc(-c2cc(C(=O)Nc3cc4ccc(OC5C=CCC(C)(C)C5)c(C)c4oc3=O)ccc2OC)c1` (centres undefined), the IC50 in assay [1] was > 50 µM; in assay [2], 23.8 µM; in assay [3] it was 6.7 µM; in assay [4], 24.4 µM.

Consider `COc1cccc(-c2cc(C(=O)Nc3cc4ccc(OCCCN(C)C)c(C)c4oc3=O)ccc2OC)c1`, for which the concentration for half-maximal inhibition (IC50) in assay [5] amounted to 0.6 µM; in assay [6], 0.5 µM; in assay [7], 12.8 µM; in assay [8], 37.5 µM.

Turning to `COc1cccc(-c2cc(C(=O)Nc3cc4ccc(OC5C=CCCC5)c(C)c4oc3=O)ccc2OC)c1` (centres undefined), the IC50 in assay [1] was > 50 µM; in assay [2], 18.6 µM; in assay [3], 7.5 µM; in assay [4], 22.4 µM.

`COc1cccc(-c2cc(C(=O)Nc3cc4cc(OC)c(OCCN(C)C)c(C)c4oc3=O)ccc2OC)c1`: the IC50 stood at 1.42 µM in assay [5], 1.29 µM in assay [6], 4.87 µM in assay [7] and 6.28 µM in assay [8].

Regarding `COc1cccc(-c2cc(C(=O)Nc3cc4cc(OC)c(O[C@@H]5OCC[C@@H](O)[C@H]5O)c(C)c4oc3=O)ccc2OC)c1`, the IC50 in assay [5] came out at 7.18 µM; in assay [6], 9.5 µM; in assay [7], 24 µM; in assay [8], 12.8 µM.

As for `CNCCOc1ccc2cc(NC(=O)c3ccc(OC)c(-c4cccc(OC)c4)c3)c(=O)oc2c1OC`, the half-maximal inhibitory concentration (IC50) in assay [5] stood at 3.6 µM; in assay [6], 4.32 µM; in assay [7] it was 9.12 µM; in assay [8] it was 15.2 µM.

In the case of `COc1cccc(-c2cc(C(=O)Nc3cc4ccc(OC(N)=O)c(C)c4oc3=O)ccc2OC)c1`, the IC50 in assay [5] came out at 3.02 µM; in assay [6] it was 1.16 µM; in assay [7] it was 6.37 µM; in assay [8] it was 2.61 µM.

`COc1cccc(-c2cc(C(=O)Nc3cc4ccc(OS(C)(=O)=O)c(C)c4oc3=O)ccc2OC)c1`: the IC50 in assay [5] is 7.33 µM; in assay [6], 8.85 µM; in assay [7], > 100 µM; in assay [8], 20 µM.

Consider `COc1cccc(-c2cc(C(=O)Nc3cc4cc(OC)c(O[C@@H]5C[C@H](O)CCO5)c(C)c4oc3=O)ccc2OC)c1`, for which the half-inhibitory concentration (IC50) in assay [5] was 1.37 µM; in assay [6], > 100 µM; in assay [7], 2.35 µM; in assay [8], 3.27 µM.

Consider `COc1cccc(-c2cc(C(=O)Nc3cc4cc(OC)c(OC(N)=O)c(C)c4oc3=O)ccc2OC)c1`, for which the IC50 worked out at 6.83 µM in assay [5], 6.29 µM in assay [6], 2.62 µM in assay [7] and 3.55 µM in assay [8].

Turning to `COc1cccc(-c2cc(C(=O)Nc3cc4ccc(OC(=O)N(C)C)c(C)c4oc3=O)ccc2OC)c1`, the IC50 in assay [5] is 39.9 µM; in assay [6] it was 74.4 µM; in assay [7] it was > 100 µM; in assay [8], 5.4 µM.

Regarding `COc1cccc(-c2cc(C(=O)Nc3cc4cc(OC)c(O[C@H]5C[C@H](O)CCO5)c(C)c4oc3=O)ccc2OC)c1`, the IC50 was > 100 µM in assay [5], > 100 µM in assay [6], 1.24 µM in assay [7] and 1.49 µM in assay [8].

In the case of `COc1cccc(-c2cc(C(=O)Nc3cc4ccc(O)c(OC)c4oc3=O)ccc2OC)c1`, the IC50 in assay [5] was > 100 µM; in assay [6], 5.32 µM; in assay [7], > 100 µM; in assay [8], 6.18 µM.

Take `CNC(=O)Oc1c(OC)cc2cc(NC(=O)c3ccc(OC)c(-c4cccc(OC)c4)c3)c(=O)oc2c1C`: the IC50 in assay [5] stood at 1.53 µM; in assay [6], 7.78 µM; in assay [7] it was 3.13 µM; in assay [8] it was 4.77 µM.

For `COc1cccc(-c2cc(C(=O)Nc3cc4cc(OC)c(OP(=O)(OC)OC)c(C)c4oc3=O)ccc2OC)c1`, the half-maximal inhibitory concentration (IC50) amounted to 26.5 µM in assay [5], 24.2 µM in assay [6], 31.3 µM in assay [7] and 1.36 µM in assay [8].

Take `COc1cccc(-c2cc(C(=O)Nc3cc4cc(OC)c(O[C@@H]5OC[C@@H](O)[C@H]5O)c(C)c4oc3=O)ccc2OC)c1`: the 50% inhibitory concentration (IC50) in assay [5] came to 9.45 µM; in assay [6], 3.37 µM; in assay [7], 9.56 µM; in assay [8], 4.72 µM.

With `COc1cccc(-c2cc(C(=O)Nc3cc4cc(OC)c(OC5OC(C)(C)[C@H](OC)[C@@H](O)[C@H]5O)c(C)c4oc3=O)ccc2OC)c1` (some centres undefined), the IC50 in assay [5] was 58.8 µM; in assay [6], > 100 µM; in assay [7], > 100 µM; in assay [8], 26.6 µM.

In the case of `COc1cccc(-c2cc(C(=O)Nc3cc4cc(OC)c(O[C@H]5OCC[C@@H](O)[C@H]5O)c(C)c4oc3=O)ccc2OC)c1`, the IC50 in assay [5] came out at 12.5 µM; in assay [6] it was 64.5 µM; in assay [7], 25.4 µM; in assay [8] it was 14.9 µM.

On to `COc1cccc(-c2cc(C(=O)Nc3cc4ccc(O[C@@H]5OCC[C@@H](O)[C@H]5O)c(OC)c4oc3=O)ccc2OC)c1`, for which the IC50 in assay [5] was 1.46 µM; in assay [6] it was 17.5 µM; in assay [7], 10.7 µM; in assay [8], 2.29 µM.

For the molecule `COc1c(OCCCN(C)C)ccc2cc(NC(=O)c3cc4ccccc4[nH]3)c(=O)oc12`, the IC50 in assay [5] is 1.5 µM; in assay [6], 1.41 µM; in assay [7] it was 8.95 µM; in assay [8], 4.71 µM.

In the case of `COc1c(OC2CCN(C)CC2)ccc2cc(NC(=O)c3cc4ccccc4[nH]3)c(=O)oc12`, the half-maximal inhibitory concentration (IC50) in assay [5] turned out to be 2.58 µM; in assay [6] it was 1.86 µM; in assay [7] it was 7.93 µM; in assay [8], 12.6 µM.

As for `COc1cccc(-c2cc(C(=O)Nc3cc4ccc(OC5CCN(C)CC5)c(C)c4oc3=O)ccc2OC)c1`, the IC50 was 1.34 µM in assay [5], 1.51 µM in assay [6], 3.13 µM in assay [7] and 4.12 µM in assay [8].

As for `COc1cccc(-c2cc(C(=O)Nc3cc4ccc(OS(=O)(=O)c5ccc(C)cc5)c(C)c4oc3=O)ccc2OC)c1`, the IC50 in assay [5] is > 100 µM; in assay [6], > 100 µM; in assay [7], > 100 µM; in assay [8], 0.58 µM.

As to `COc1cccc(-c2cc(C(=O)Nc3cc4ccc(OC5C=CCN(C(C)=O)C5)c(C)c4oc3=O)ccc2OC)c1` (centres undefined), the IC50 is > 50 µM in assay [5], > 50 µM in assay [6], 3.73 µM in assay [7] and 0.9 µM in assay [8].

`CNCCOc1c(OC)cc2cc(NC(=O)c3ccc(OC)c(-c4cccc(OC)c4)c3)c(=O)oc2c1C`: the IC50 is 3.15 µM in assay [5], 6.23 µM in assay [6], 11.8 µM in assay [7] and > 100 µM in assay [8].

On to `COc1cccc(-c2cc(C(=O)Nc3cc4ccc(OC5C=CCC(C)C5)c(C)c4oc3=O)ccc2OC)c1` (centres undefined), for which the half-maximal inhibitory concentration (IC50) is > 50 µM in assay [1], 20.6 µM in assay [2], 24.9 µM in assay [3] and 21.8 µM in assay [4].
